Test results from ChEMBL document CHEMBL4312019, “Design, synthesis, and evaluation of compounds capable of reducing Pseudomonas aeruginosa virulence” (Eur J Med Chem, 2020).
≈ marks a conversion by molar mass, not a printed value. Calls of active or inactive are those of the source. The calls are words filed in the database; no cut-off is given here.

What was measured:
[1] = target: Beta-2 adrenergic receptor (Homo sapiens) (UniProt P07550); test: Displacement of [125I]-CGP12177 from recombinant human beta2 adrenergic receptor expressed in HEK Flp-In cells measured after 90 mins by microbeta scintillation counting method; format: cell-based
[2] = target: Sodium-dependent noradrenaline transporter (Homo sapiens) (UniProt P23975); test: Displacement of [3H]-Nisoxetine from human recombinant NET receptor expressed in stable HEK cells incubated for 90 mins by microbeta scintillation counting method; format: cell-based
[3] = target: Sodium-dependent dopamine transporter (Homo sapiens) (UniProt Q01959); test: Displacement of [3H]-Win35428 from human recombinant DAT receptor expressed in stable HEK cells incubated for 90 mins by microbeta scintillation counting method; format: cell-based
[4] = species: Rattus norvegicus; test: Displacement of [3H]-PK11195 from PBR in rat brain incubated for 90 mins by microbeta scintillation counting method; format: tissue-based
[5] = target: Histamine H2 receptor (Homo sapiens) (UniProt P25021); test: Displacement of [125I]-Iodoaminopotentidine from human recombinant histamine H2 receptor expressed in stable HEK cells incubated for 90 mins by microbeta scintillation counting method; format: cell-based
[6] = target: 5-hydroxytryptamine receptor 1B (Homo sapiens) (UniProt P28222); test: Displacement of [3H]-5-CT from human recombinant 5HT1B receptor expressed in stable HEK cells at 10 uM incubated for 90 mins by microbeta scintillation counting method; format: cell-based
Method in brief: (§1)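 Primary radioligand binding screen run by the NIMH Psychoactive Drug Screening Program, with one test level of 10 μM. The read-out was inhibition of radioligand binding at each receptor.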

[7] = target: Mu-type opioid receptor (Homo sapiens) (UniProt P35372); test: Displacement of [3H]-DAMGO from human recombinant MOR receptor expressed in stable HEK cells incubated for 90 mins by microbeta scintillation counting method; format: cell-based
[8] = target: 5-hydroxytryptamine receptor 1A (Homo sapiens) (UniProt P08908); test: Displacement of [3H]-8-OH-DPAT from human recombinant 5HT1A receptor expressed in stable CHO cells at 10 uM incubated for 90 mins by microbeta scintillation counting method; format: cell-based; method in brief: as §1
[9] = test system: NIH3T3; test: Cytotoxicity against mouse NIH/3T3 cells measured after 72 hrs by MTT assay; format: cell-based; settings: NIH3T3, 72 h
[10] = target: D(3) dopamine receptor (Homo sapiens) (UniProt P35462); test: Displacement of [3H]-N-methylspiperone from human recombinant dopamine D3 receptor expressed in HEKT cells incubated for 90 mins by microbeta scintillation counting method; format: cell-based
[11] = target: 5-hydroxytryptamine receptor 2C (Homo sapiens) (UniProt P28335); test: Displacement of [3H]-Mesulergin from human recombinant 5HT2C receptor expressed in CHO cells at 10 uM incubated for 90 mins by microbeta scintillation counting method; format: cell-based; method in brief: as §1
[12] = test system: NIH3T3; test: Cytotoxicity against mouse NIH/3T3 cells measured after 48 hrs by MTT assay; format: cell-based; settings: NIH3T3, 48 h
[13] = target: Alpha-1A adrenergic receptor (Homo sapiens) (UniProt P35348); test: Displacement of [3H]-prazosin from human recombinant alpha1A adrenergic receptor at 10 uM incubated for 90 mins by microbeta scintillation counting method; method in brief: as §1
Chain of Alpha-1A adrenergic receptor (Homo sapiens) (P35348 whole entry): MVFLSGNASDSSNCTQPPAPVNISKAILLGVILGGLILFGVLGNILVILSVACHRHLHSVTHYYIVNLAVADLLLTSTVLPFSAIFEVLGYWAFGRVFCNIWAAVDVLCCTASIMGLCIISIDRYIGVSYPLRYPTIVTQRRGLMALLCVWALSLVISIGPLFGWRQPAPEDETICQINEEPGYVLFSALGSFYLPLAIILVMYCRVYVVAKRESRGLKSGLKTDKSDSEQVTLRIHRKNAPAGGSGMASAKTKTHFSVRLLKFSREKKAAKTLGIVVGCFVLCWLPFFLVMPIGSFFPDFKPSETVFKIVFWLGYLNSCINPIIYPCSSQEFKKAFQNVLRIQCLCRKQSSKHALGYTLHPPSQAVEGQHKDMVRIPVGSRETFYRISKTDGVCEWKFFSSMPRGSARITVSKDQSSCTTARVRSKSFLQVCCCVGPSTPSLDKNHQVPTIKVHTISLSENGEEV

Chain of Beta-2 adrenergic receptor (Homo sapiens) (P07550 whole entry, looked up): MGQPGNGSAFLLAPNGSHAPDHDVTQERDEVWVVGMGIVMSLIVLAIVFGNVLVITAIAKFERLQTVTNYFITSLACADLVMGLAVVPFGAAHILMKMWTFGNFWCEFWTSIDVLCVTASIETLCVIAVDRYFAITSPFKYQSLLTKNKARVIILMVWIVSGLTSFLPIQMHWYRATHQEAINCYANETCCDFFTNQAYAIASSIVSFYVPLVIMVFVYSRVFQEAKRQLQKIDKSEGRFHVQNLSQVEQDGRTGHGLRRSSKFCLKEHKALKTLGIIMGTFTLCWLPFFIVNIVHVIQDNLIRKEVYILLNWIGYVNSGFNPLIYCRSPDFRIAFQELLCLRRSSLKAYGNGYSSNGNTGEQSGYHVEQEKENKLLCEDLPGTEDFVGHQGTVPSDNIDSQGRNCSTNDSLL
Chain of Sodium-dependent dopamine transporter (Homo sapiens) (Q01959 whole entry): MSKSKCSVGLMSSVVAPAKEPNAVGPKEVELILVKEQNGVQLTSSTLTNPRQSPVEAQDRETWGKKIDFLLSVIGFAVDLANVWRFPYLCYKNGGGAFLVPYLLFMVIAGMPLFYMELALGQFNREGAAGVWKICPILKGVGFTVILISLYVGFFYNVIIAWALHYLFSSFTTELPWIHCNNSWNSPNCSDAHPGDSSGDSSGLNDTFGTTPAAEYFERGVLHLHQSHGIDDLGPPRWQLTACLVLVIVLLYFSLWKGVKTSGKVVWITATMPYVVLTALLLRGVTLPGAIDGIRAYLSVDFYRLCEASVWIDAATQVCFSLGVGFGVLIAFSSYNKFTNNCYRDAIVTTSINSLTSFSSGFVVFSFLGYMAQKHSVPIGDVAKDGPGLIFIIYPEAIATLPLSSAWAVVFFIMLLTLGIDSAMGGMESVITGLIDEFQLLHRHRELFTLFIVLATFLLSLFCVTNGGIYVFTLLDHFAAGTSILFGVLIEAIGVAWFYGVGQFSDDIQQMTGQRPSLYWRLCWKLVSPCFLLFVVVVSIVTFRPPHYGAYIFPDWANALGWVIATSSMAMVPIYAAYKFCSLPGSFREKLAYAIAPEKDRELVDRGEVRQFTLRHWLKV
Chain of 5-hydroxytryptamine receptor 1B (Homo sapiens) (P28222 whole entry): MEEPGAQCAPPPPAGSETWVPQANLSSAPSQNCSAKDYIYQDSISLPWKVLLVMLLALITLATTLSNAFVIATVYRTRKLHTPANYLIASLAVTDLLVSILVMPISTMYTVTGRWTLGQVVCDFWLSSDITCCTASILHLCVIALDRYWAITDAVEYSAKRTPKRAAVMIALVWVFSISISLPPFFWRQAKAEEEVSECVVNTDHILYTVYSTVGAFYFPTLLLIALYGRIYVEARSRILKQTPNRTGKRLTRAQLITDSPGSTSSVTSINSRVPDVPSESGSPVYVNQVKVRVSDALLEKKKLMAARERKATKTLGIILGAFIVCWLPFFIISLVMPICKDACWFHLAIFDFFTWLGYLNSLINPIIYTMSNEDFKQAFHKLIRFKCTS
Chain of 5-hydroxytryptamine receptor 2C (Homo sapiens) (P28335 whole entry): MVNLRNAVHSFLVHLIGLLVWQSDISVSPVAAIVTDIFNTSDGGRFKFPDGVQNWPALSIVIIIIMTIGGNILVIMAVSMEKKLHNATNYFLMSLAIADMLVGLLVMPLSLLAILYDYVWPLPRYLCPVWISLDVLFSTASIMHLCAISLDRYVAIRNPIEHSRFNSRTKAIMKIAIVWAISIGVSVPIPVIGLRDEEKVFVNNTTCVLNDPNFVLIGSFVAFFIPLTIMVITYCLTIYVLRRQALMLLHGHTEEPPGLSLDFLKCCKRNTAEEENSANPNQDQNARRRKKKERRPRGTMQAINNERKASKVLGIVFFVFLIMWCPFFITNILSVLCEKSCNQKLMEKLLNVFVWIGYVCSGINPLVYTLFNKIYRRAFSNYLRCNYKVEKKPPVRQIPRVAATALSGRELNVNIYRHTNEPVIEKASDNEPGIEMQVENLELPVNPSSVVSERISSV
Chain of Histamine H2 receptor (Homo sapiens) (P25021 whole entry): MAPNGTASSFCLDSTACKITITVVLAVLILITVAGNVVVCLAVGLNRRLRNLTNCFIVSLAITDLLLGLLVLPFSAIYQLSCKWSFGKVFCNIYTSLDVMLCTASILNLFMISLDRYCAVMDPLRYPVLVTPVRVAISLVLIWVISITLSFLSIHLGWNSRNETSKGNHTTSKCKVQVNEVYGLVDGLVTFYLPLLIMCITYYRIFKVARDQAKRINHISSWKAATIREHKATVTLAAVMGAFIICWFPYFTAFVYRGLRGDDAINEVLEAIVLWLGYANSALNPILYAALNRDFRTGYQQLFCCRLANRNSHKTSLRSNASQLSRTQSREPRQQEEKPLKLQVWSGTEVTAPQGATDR
Chain of Mu-type opioid receptor (Homo sapiens) (P35372 whole entry): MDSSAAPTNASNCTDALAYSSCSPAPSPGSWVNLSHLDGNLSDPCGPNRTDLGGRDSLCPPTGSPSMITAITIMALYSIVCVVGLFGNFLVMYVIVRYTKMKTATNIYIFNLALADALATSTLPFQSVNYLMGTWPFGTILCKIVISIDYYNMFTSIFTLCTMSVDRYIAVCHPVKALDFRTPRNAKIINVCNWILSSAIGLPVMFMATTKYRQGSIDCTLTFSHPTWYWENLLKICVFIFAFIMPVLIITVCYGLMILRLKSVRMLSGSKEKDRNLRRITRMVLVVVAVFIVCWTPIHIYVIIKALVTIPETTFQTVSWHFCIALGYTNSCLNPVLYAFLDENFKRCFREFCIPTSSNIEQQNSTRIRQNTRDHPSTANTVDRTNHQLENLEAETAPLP
Chain of D(3) dopamine receptor (Homo sapiens) (P35462 whole entry): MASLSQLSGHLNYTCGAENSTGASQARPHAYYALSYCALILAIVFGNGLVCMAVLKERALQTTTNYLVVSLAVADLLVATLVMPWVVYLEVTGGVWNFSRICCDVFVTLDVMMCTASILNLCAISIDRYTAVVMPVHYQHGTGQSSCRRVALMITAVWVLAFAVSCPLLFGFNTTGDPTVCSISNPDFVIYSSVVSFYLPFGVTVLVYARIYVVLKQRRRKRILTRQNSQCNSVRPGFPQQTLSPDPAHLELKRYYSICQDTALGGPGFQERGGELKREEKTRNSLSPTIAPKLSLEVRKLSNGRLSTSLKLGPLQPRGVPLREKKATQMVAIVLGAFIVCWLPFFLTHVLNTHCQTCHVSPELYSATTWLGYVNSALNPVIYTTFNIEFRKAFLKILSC
Chain of Sodium-dependent noradrenaline transporter (Homo sapiens) (P23975 whole entry): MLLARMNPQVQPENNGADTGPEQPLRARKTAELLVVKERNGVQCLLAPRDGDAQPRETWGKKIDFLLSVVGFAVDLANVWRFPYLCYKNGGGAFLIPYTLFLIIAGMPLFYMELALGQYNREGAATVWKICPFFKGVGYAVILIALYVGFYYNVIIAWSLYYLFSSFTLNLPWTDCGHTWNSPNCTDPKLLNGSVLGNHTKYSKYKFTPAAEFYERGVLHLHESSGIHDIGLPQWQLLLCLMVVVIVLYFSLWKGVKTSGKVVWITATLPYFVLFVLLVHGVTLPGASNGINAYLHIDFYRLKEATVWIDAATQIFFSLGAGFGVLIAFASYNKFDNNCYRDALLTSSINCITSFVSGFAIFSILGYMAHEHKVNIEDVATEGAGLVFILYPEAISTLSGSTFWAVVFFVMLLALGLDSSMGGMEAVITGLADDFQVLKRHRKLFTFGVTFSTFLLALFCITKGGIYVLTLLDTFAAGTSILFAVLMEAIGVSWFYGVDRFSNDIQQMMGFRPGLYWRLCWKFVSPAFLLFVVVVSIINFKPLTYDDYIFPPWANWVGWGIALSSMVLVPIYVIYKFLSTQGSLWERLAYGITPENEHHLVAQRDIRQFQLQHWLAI
Chain of 5-hydroxytryptamine receptor 1A (Homo sapiens) (P08908 whole entry): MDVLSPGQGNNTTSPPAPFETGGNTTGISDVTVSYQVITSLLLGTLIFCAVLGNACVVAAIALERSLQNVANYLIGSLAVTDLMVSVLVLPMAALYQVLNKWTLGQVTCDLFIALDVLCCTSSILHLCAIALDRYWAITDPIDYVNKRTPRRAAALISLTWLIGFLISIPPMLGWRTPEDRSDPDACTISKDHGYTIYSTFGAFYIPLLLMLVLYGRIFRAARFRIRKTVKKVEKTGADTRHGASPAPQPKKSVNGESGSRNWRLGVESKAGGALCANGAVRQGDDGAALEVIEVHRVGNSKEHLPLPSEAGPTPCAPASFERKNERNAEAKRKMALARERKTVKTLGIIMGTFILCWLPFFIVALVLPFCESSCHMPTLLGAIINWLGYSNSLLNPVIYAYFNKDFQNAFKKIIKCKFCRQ

With `Cn1c2cccc(=O)c-2nc2ccccc21` [PYOCYANIN] the inhibition [1] was “inactive”, the inhibition [2] was “inactive” and the inhibition [3] was “inactive”. The inhibition [4] was “inactive”, the inhibition [5] was “inactive” and the inhibition [6] was “inactive”. For the same molecule, the inhibition [7] was “inactive”, the inhibition [8] was “inactive” and the IC50 [9] was 3.66 µg/mL (≈ 17.4 µM). For the same molecule, the inhibition [10] was “inactive”, the inhibition [11] was “inactive” and the IC50 [12] was 3.54 µg/mL (≈ 16.8 µM). The inhibition [13] was “inactive”.
